Calls of active or inactive are those of the source. The calls are words filed in the database; no cut-off is given here.

The first experiment is filed under the species Rattus norvegicus. Briefly: Inhibition of v-ATPase activity in rat brain synaptic vesicles. The experiment is classed as tissue-based.
Regarding `NC(=O)CC(NC(=O)C(N)Cc1c[nH]c2ccccc12)C(=O)NC(CCC(=O)O)C(=O)NC(Cc1ccccc1)C(=O)O` (racemic), the outcome was inactive.

In the case of `CCC(C)C(NC(=O)C(N)CCC(N)=O)C(=O)NC(CCC(=O)O)C(=O)NC(Cc1c[nH]c2ccccc12)C(=O)O` (racemic), the outcome was inactive.

The subject of another experiment is VGLUT (Rattus norvegicus). Briefly: Inhibition of [3H]glutamate uptake at VGLUT in rat brain synaptic vesicles relative to control; values are per cent of control. The arrangement: concentration or dose not given beside the values.
The compound `NC(=O)C[C@H](NC(=O)[C@H](N)Cc1c[nH]c2ccccc12)C(=O)N[C@H](CCC(=O)O)C(=O)N[C@H](Cc1ccccc1)C(=O)O` yielded a level, % of control of 41%.

On to `NC(=O)CC(NC(=O)C(N)Cc1c[nH]c2ccccc12)C(=O)NC(CCC(=O)O)C(=O)NC(Cc1ccccc1)C(=O)O` (racemic), for which the level, % of control was determined as 13%.

Compound `CC[C@H](C)[C@@H](NC(=O)[C@@H](N)CCC(N)=O)C(=O)N[C@@H](CCC(=O)O)C(=O)N[C@@H](Cc1c[nH]c2ccccc12)C(=O)O` registered a level, % of control of 69%.

In turn, `NC(=O)CCC(N)C(=O)NC(Cc1c[nH]c2ccccc12)C(=O)NC(CCC(=O)O)C(=O)NC(Cc1c[nH]c2ccccc12)C(=O)O` (racemic) came in with a level, % of control of 66%.

Compound `CC[C@H](C)[C@@H](NC(=O)[C@H](N)CCC(N)=O)C(=O)N[C@@H](CCC(=O)O)C(=O)N[C@H](Cc1c[nH]c2ccccc12)C(=O)O` had a level, % of control of 35%.

For the compound `CCC(C)C(NC(=O)C(N)CCC(N)=O)C(=O)NC(CCC(=O)O)C(=O)NC(Cc1c[nH]c2ccccc12)C(=O)O` (racemic), the level, % of control came out at 38%.

The compound `CC[C@H](C)[C@@H](NC(=O)[C@@H](N)CCC(N)=O)C(=O)N[C@@H](CCC(=O)O)C(=O)N[C@H](Cc1c[nH]c2ccccc12)C(=O)O` came in with a level, % of control of 28%.

`CC[C@H](C)[C@H](NC(=O)[C@@H](N)CCC(N)=O)C(=O)N[C@H](CCC(=O)O)C(=O)N[C@@H](Cc1c[nH]c2ccccc12)C(=O)O` displayed a level, % of control of 82%.

For `CC[C@H](C)[C@@H](NC(=O)[C@H](N)CCC(N)=O)C(=O)N[C@H](CCC(=O)O)C(=O)N[C@H](Cc1c[nH]c2ccccc12)C(=O)O`, the level, % of control came out at 63%.

`CC[C@H](C)[C@@H](NC(=O)[C@@H](N)CCC(N)=O)C(=O)N[C@H](CCC(=O)O)C(=O)N[C@H](Cc1c[nH]c2ccccc12)C(=O)O` yielded a level, % of control of 60%.

Tested on in a further experiment: not listed separately
As to the kind of experiment: Inhibition of [3H]glutamate uptake at VGLUT in rat brain synaptic vesicles. The experiment is classed as tissue-based. In short, it runs like this:
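Rat brain synaptic vesicles (approx. 0.1 mg protein) were incubated with ³H-L-glutamate (0.25 mM) and inhibitor over 0.01-5 mM, and the assay was started by adding substrate. IC50 values were taken from non-linear regression of sigmoidal dose-response curves and converted to Ki with the Cheng-Prusoff relationship, as mean ± s.e.m. (n = 3).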
For orientation: IC50 means the point on the concentration scale where inhibition reaches its midpoint. As usually defined, the Ki is the dissociation constant of the complex between target and ligand, obtained from inhibition or displacement. Regarding `CC[C@H](C)[C@H](NC(=O)[C@H](N)CCC(N)=O)C(=O)N[C@H](CCC(=O)O)C(=O)N[C@@H](Cc1c[nH]c2ccccc12)C(=O)O`, the midpoint of inhibition, the IC50, lay at 864 µM and affinity was put at a Ki of 828 µM.

Source of the values: ChEMBL document CHEMBL1149688, “Tetrapeptide inhibitors of the glutamate vesicular transporter (VGLUT)” (Bioorg Med Chem Lett, 2007).
